Measurements published in paper PMC8802302 (Journal of Medicinal Chemistry, 2021).

Assays:
[1] = PAMPA permeability; format: in vitro ADME; conditions: PBS pH 7.4, 5 h incubation
Summary of the method: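 DMSO stocks of test compound were diluted in PBS pH 7.4 and added to the donor side of a precoated PAMPA plate, with PBS pH 7.4 as acceptor, for 5 h. Both compartments were quantified by chemiluminescent nitrogen detection against a calibration curve, with background nitrogen corrected. Effective permeability was calculated from donor and acceptor concentrations, using measured rather than assumed solubility.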

[2] = target: LRRK2 (Homo sapiens, UniProt Q5S007); experiment: NanoBRET assay follow-up; format: cell-based; conditions: singlicate (n = 1) dose–response
Sequence of LRRK2 (Q5S007 whole entry): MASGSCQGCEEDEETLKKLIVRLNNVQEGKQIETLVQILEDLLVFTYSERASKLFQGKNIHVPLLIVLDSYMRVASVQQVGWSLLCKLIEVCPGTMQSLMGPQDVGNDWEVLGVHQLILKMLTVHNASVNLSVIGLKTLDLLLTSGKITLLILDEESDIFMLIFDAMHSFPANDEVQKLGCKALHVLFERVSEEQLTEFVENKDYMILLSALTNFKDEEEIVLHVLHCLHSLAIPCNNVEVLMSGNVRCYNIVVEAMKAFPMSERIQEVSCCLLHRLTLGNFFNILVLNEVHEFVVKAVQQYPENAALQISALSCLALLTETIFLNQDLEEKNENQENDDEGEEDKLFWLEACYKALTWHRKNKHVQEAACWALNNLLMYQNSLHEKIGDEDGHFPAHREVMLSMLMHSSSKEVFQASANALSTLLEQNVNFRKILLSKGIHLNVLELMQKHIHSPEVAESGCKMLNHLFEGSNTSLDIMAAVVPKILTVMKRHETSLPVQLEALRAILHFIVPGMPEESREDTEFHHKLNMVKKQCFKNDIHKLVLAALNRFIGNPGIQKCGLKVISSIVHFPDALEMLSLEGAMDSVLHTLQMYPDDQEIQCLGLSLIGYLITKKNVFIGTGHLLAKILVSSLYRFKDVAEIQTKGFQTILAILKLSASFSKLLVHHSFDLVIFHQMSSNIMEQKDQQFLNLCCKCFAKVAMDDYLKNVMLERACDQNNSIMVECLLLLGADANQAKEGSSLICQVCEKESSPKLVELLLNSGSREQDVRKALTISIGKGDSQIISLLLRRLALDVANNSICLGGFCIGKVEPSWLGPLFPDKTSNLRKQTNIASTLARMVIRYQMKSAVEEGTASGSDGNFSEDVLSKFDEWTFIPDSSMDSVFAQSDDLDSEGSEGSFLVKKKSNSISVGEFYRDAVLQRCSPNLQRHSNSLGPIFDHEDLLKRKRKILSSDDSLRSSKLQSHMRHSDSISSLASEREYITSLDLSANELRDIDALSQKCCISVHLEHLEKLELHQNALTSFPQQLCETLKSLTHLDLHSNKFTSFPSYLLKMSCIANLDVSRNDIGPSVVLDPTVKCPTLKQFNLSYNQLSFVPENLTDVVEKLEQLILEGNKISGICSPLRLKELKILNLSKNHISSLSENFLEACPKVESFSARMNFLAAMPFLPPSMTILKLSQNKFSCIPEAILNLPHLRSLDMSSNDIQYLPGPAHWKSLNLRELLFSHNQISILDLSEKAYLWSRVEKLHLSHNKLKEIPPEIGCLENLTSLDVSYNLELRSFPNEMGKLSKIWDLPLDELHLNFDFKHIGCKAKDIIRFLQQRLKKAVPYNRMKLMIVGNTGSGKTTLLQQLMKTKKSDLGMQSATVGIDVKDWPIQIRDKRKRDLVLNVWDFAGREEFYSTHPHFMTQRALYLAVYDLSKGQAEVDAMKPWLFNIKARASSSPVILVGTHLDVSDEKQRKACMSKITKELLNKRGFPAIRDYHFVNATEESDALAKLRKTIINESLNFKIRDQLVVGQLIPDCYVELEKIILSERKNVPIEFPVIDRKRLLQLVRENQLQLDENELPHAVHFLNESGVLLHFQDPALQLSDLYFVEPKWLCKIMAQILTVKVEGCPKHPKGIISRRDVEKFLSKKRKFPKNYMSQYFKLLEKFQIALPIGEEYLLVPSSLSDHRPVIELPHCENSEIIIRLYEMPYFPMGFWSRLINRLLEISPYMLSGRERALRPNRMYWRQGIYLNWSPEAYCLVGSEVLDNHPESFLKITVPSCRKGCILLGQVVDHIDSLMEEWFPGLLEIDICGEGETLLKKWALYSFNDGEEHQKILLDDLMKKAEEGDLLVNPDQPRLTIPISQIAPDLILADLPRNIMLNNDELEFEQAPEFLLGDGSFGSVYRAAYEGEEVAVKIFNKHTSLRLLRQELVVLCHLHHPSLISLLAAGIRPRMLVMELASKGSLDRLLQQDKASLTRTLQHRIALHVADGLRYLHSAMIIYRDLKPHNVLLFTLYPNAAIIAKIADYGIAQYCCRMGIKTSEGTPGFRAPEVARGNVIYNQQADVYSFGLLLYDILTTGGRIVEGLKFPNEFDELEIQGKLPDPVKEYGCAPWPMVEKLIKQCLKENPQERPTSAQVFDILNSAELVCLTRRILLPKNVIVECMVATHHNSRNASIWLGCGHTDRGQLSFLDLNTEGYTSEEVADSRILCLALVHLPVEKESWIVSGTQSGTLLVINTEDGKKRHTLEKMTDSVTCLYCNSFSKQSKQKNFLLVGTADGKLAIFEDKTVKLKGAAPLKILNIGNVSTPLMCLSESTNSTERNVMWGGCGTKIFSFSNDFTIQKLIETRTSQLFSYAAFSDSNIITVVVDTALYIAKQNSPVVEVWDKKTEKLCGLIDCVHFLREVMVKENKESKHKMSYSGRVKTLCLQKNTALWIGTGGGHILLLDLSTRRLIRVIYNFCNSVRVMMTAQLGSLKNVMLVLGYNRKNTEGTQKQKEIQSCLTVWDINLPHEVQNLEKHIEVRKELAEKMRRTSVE

[3] = test system: 16-member kinase panel; experiment: Eurofins custom enzymatic kinase panel, count of kinases inhibited; format: biochemical; conditions: 16-member Eurofins panel, 1 μM
Summary of the method: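 Radiometric kinase assays were run with ATP at Km. Each test compound was tested at a single concentration of 1 μM, in duplicate, against each panel kinase, with results as percent of control. The count is the number of kinases at ≤ 10 PoC, i.e. inhibited ≥ 90%.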

[4] = test system: 403 wild-type (WT) human kinases; experiment: DiscoverX scanMAX kinome-wide selectivity screen; format: binding; conditions: 403 WT human kinases; for no. kinases with PoC < 10: DiscoverX scanMAX, 1 μM; for S10 (1 μM): Percentage of screened kinases with PoC values < 10 at 1 μM
[5] = target: T1, DRAK1 (DRAK1-NLuc) (Homo sapiens, UniProt Q9UEE5); experiment: NanoBRET cellular target engagement assay; format: cell-based
T1 sequence (Q9UEE5 1-414): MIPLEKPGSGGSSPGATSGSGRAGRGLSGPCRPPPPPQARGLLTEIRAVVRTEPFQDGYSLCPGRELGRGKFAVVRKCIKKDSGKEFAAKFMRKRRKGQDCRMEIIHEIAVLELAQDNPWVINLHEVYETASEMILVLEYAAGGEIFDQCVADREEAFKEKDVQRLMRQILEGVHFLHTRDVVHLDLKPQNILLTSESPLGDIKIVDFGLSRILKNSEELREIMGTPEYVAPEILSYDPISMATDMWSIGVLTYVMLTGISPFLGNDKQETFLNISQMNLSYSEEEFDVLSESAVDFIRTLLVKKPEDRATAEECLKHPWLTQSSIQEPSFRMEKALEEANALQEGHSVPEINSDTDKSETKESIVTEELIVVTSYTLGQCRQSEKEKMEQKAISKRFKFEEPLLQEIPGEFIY

[6] = target: T2, DRAK2 (Homo sapiens, UniProt O94768); experiment: Eurofins kinase enzymatic radiometric assay; format: biochemical
T2 sequence (O94768 1-372): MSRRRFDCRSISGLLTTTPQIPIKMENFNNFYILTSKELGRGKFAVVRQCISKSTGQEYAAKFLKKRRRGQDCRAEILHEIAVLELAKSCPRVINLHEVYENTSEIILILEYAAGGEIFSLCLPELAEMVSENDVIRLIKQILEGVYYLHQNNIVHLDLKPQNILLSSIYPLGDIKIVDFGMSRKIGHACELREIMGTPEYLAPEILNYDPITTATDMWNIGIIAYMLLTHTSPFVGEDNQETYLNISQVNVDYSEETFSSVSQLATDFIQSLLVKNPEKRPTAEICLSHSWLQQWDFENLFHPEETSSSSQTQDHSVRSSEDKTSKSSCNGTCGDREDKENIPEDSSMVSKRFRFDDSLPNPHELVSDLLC
Summary of the method: (§1)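 Radiometric kinase activity assay with ATP at the Km for each kinase. Test compounds were run as 9-point dose–response curves in duplicate to give IC50.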

[7] = target: T3, ULK2 (Homo sapiens, UniProt Q8IYT8); experiment: Eurofins kinase enzymatic radiometric assay; format: biochemical
T3 sequence (Q8IYT8 1-1036): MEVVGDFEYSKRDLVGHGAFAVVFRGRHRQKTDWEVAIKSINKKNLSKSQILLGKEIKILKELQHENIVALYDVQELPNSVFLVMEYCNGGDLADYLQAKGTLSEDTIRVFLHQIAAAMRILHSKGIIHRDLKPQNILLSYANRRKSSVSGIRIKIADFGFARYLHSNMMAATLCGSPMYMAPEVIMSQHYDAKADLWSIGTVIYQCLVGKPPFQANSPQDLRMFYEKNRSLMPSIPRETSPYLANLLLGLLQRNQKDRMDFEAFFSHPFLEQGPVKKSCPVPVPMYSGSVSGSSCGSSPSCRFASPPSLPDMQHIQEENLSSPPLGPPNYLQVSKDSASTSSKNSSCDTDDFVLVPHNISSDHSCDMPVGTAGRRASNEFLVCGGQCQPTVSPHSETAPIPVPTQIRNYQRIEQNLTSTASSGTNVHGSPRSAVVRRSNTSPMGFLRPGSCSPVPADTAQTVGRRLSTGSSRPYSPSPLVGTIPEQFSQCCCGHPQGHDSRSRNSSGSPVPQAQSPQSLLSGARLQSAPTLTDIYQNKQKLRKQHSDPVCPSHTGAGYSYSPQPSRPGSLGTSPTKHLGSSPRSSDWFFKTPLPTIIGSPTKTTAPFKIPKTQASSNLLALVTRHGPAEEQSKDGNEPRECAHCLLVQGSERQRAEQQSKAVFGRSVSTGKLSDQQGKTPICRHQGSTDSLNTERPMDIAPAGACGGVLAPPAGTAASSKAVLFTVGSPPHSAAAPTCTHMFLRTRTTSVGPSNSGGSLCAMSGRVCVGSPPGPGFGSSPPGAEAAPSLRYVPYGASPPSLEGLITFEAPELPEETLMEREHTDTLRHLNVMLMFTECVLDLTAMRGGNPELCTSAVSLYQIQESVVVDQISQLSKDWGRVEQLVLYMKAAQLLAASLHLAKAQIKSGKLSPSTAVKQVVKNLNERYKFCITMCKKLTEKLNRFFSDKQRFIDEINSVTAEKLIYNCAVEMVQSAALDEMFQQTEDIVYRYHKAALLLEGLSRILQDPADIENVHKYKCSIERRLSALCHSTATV
Summary of the method: as §1

[8] = target: JAK2 (Homo sapiens, UniProt O60674); experiment: Eurofins kinase enzymatic radiometric assay; format: biochemical
Sequence of JAK2 (O60674 whole entry): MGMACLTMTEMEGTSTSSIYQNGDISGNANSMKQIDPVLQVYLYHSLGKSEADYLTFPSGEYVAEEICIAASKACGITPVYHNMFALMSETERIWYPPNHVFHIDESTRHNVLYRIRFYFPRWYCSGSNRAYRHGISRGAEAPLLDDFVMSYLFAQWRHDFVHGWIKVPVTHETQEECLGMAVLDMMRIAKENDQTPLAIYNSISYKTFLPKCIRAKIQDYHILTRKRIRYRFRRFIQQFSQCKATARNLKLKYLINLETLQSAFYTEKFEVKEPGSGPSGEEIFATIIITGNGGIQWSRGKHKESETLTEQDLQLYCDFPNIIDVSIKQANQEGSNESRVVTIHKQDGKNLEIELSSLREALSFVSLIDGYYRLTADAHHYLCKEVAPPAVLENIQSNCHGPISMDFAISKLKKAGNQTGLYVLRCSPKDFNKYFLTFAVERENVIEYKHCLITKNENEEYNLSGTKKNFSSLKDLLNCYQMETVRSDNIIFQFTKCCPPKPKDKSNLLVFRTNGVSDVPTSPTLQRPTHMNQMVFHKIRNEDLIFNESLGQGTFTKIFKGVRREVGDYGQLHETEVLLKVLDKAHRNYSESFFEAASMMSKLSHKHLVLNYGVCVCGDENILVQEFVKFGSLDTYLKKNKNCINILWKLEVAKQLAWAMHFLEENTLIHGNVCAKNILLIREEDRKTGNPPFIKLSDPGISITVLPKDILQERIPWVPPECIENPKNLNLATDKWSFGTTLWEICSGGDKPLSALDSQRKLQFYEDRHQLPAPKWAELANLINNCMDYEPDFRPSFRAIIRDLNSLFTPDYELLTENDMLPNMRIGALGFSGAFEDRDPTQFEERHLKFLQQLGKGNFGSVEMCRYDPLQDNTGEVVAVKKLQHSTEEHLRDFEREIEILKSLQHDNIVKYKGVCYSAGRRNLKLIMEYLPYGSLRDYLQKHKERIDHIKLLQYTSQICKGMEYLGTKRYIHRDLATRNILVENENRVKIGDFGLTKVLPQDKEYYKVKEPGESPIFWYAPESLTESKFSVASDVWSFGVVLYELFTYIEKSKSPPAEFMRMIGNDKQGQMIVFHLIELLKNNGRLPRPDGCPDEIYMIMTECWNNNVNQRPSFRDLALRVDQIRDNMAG
Summary of the method: as §1

| Compound | Pe (permeability coefficient, PAMPA) [1] | LRRK2 NanoBRET IC50 [2] | no. kinases ≤ 10 PoC in enzyme panel [3] | no. kinases with PoC < 10 [4] | S10 (1 μM) [4] | fold loss in potency, enzymatic versus NanoBRET, DRAK1 [5] | DRAK1 NanoBRET IC50 ([5]; HEK293, 0.5 μM tracer K-9, n = 1 where no error, SEM n = 3) | IC50 [6] | IC50 [7] | IC50 [8] |
| --- | --- | --- | --- | --- | --- | --- | --- | --- | --- | --- |
| Cc1nn(CC(F)(F)F)cc1Nc1ncc(C2CC2)c(NCCc2c[nH]cn2)n1 [Compound 3, N^4-(2-(1H-Imidazol-4-yl)ethyl)-5-cyclopropyl-N^2-(3-methyl-1-(2,2,2-trifluoroethyl)-1H-pyrazol-4-yl)pyrimidine-2,4-diamine] | low permeability | did not have any activity | 0 | 2 | 0.005 | – | – | – | – | – |
| Cc1nn(CC(F)(F)F)cc1Nc1ncc(C2CC2)c(NCCCNC(=O)C2CCC2)n1 [Compound 4, N-(3-((5-Cyclopropyl-2-((3-methyl-1-(2,2,2-trifluoroethyl)-1H-pyrazol-4-yl)amino)pyrimidin-4-yl)amino)propyl)cyclobutanecarboxamide] | – | – | 1 | 11 | 0.027 | < 10 fold | submicromolar | 0.062 µM | 1.74 µM | – |
| O=C(NCCCNc1ccnc(Nc2cccc(NC(=O)N3CCCC3)c2)n1)C1CCC1 [Compound 17, N-(3-((4-((3-(Cyclobutanecarboxamido)propyl)amino)pyrimidin-2-yl)amino)phenyl)pyrrolidine-1-carboxamide] | – | – | 0 | 3 | 0.007 | < 10 fold | – | – | – | > 10 µM |
